# Test results: ChEMBL document CHEMBL1641387, “Antiproliferative effects of saponins from the roots of Platycodon grandiflorum on cultured human tumor cells” (J Nat Prod, 2010)
# Active and inactive are the calls of the source. The calls are words filed in the database; no cut-off is given here.
# Tests used:
# Format in all cases: functional, cell-based
# [1] = (§1) Antiproliferative activity against human HCT15/CL02 cells after 48 hrs by sulforhodamine B assay; settings: HCT-15, 48 h
# Method in brief: (§2)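 Cells kept in RPMI1640 with 5% FBS at 37 °C, 5% CO2. HCT15/CL02 is a line derived from HCT15 by stepwise doxorubicin exposure. Cells seeded and left 24 h to attach, then exposed continuously for 48 h to serially diluted saponins. Fixed with cold 10% TCA, 1 h at 4 °C, stained with 0.4% SRB, dye solubilized in 10 mM Tris (pH 10.5), absorbance at 520 nm. Each run in triplicate; IC50 by nonlinear regression, mean ± SD of three independent experiments.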
# [2] = (§3) Antiproliferative activity against human MESSA/DX5 cells after 48 hrs by sulforhodamine B assay; settings: MES-SA/Dx5, 48 h; method in brief: as §2
# HCT-15 [3] = experiment: Antiproliferative activity against human HCT15 cells after 48 hrs by sulforhodamine B assay; settings: for IC50: HCT-15, 48 h; method in brief: as §2
# [4] = (§4) Antiproliferative activity against human MESSA cells after 48 hrs by sulforhodamine B assay; settings: MES-SA; method in brief: as §2
# HCT-15 [5] = experiment: as §1; method in brief: as §2
# MES-SA/Dx5 = experiment: as §3; method in brief: as §2
# MES-SA = experiment: as §4; method in brief: as §2
SMILES,IC50 (HCT-15 [3]),IC50 [1],IC50 [2],IC50 [4],Activity (HCT-15 [5]),Activity (MES-SA/Dx5),Activity (HCT-15 [3]),Activity (MES-SA)
C[C@@H]1O[C@@H](O[C@H]2[C@H](OC(=O)[C@]34CCC(C)(C)C[C@H]3C3=CC[C@@H]5[C@@]6(C)C[C@H](O)[C@H](O[C@@H]7O[C@H](CO)[C@@H](O)[C@H](O)[C@H]7O)[C@@](C)(CO)[C@@H]6CC[C@@]5(C)[C@]3(C)C[C@H]4O)OC[C@H](O)[C@@H]2O)[C@H](O)[C@H](O)[C@H]1O[C@@H]1OC[C@@H](O)[C@H](O[C@@H]2OC[C@](O)(CO)[C@H]2O)[C@H]1O [POLYGALACIN D],8.5 µM,> 10 µM,7.7 µM,5 µM,,,,
CC(=O)O[C@H]1[C@H](O[C@H]2[C@H](OC(=O)[C@]34CCC(C)(C)C[C@H]3C3=CC[C@@H]5[C@@]6(C)C[C@H](O)[C@H](O[C@@H]7O[C@H](CO)[C@@H](O)[C@H](O[C@@H]8O[C@H](CO)[C@@H](O)[C@H](O)[C@H]8O)[C@H]7O)[C@@](C)(CO)[C@@H]6CC[C@@]5(C)[C@]3(C)C[C@H]4O)OC[C@H](O)[C@@H]2O)O[C@@H](C)[C@H](O[C@@H]2OC[C@@H](O)[C@H](O[C@@H]3OC[C@](O)(CO)[C@H]3O)[C@H]2O)[C@H]1O,3.6 µM,5.8 µM,3.4 µM,3.3 µM,,,,
C[C@@H]1O[C@@H](O[C@H]2[C@H](OC(=O)[C@]34CCC(C)(C)C[C@H]3C3=CC[C@@H]5[C@@]6(C)C[C@H](O)[C@H](O[C@@H]7O[C@H](CO)[C@@H](O)[C@H](O[C@@H]8O[C@H](CO)[C@@H](O)[C@H](O)[C@H]8O)[C@H]7O)C(CO)(CO)[C@@H]6CC[C@@]5(C)[C@]3(C)C[C@H]4O)OC[C@H](O)[C@@H]2O)[C@H](O)[C@H](O)[C@H]1O[C@@H]1OC[C@@H](O)[C@H](O[C@@H]2OC[C@](O)(CO)[C@H]2O)[C@H]1O [PLATYCODIN D2],9.6 µM,5.7 µM,5.2 µM,3.5 µM,,,,
C[C@@H]1O[C@@H](O[C@H]2[C@H](OC(=O)[C@]34CCC(C)(C)C[C@H]3C3=CC[C@@H]5[C@@]6(C)C[C@H](O)[C@H](O[C@@H]7O[C@H](CO)[C@@H](O)[C@H](O[C@@H]8O[C@H](CO)[C@@H](O)[C@H](O)[C@H]8O)[C@H]7O)C(CO)(CO)[C@@H]6CC[C@@]5(C)[C@]3(C)C[C@H]4O)OC[C@H](O)[C@@H]2O)[C@H](O)[C@H](O)[C@H]1O[C@@H]1OC[C@@H](O)[C@H](O)[C@H]1O,,,,,Active,Active,Active,Active
CC(=O)O[C@H]1[C@H](O[C@H]2[C@H](OC(=O)[C@]34CCC(C)(C)C[C@H]3C3=CC[C@@H]5[C@@]6(C)C[C@H](O)[C@H](O[C@@H]7O[C@H](CO)[C@@H](O)[C@H](O)[C@H]7O)C(CO)(CO)[C@@H]6CC[C@@]5(C)[C@]3(C)C[C@H]4O)OC[C@H](O)[C@@H]2O)O[C@@H](C)[C@H](O[C@@H]2OC[C@@H](O)[C@H](O[C@@H]3OC[C@](O)(CO)[C@H]3O)[C@H]2O)[C@H]1O [3'O-ACETYLPLATYCODIN D],3.4 µM,4.1 µM,2.2 µM,2.3 µM,,,,
C[C@@H]1O[C@@H](O[C@H]2[C@H](OC(=O)[C@]34CCC(C)(C)C[C@H]3C3=CC[C@@H]5[C@@]6(C)C[C@H](O)[C@H](O[C@@H]7O[C@H](CO)[C@@H](O)[C@H](O)[C@H]7O)C(CO)(CO)[C@@H]6CC[C@@]5(C)[C@]3(C)C[C@H]4O)OC[C@H](O)[C@@H]2O)[C@H](O)[C@H](O)[C@H]1O[C@@H]1OC[C@@H](O)[C@H](O[C@@H]2OC[C@](O)(CO)[C@H]2O)[C@H]1O [PLATYCODIN D],5.7 µM,7.9 µM,> 10 µM,3.9 µM,,,,
C[C@@H]1O[C@@H](O[C@H]2[C@H](OC(=O)[C@]34CCC(C)(C)C[C@H]3C3=CC[C@@H]5[C@@]6(C)C[C@H](O)[C@H](O[C@@H]7O[C@H](CO)[C@@H](O)[C@H](O[C@@H]8O[C@H](CO)[C@@H](O)[C@H](O)[C@H]8O)[C@H]7O)[C@@](C)(CO)[C@@H]6CC[C@@]5(C)[C@]3(C)C[C@H]4O)OC[C@H](O)[C@@H]2O)[C@H](O)[C@H](O)[C@H]1O[C@@H]1OC[C@@H](O)[C@H](O[C@@H]2OC[C@](O)(CO)[C@H]2O)[C@H]1O [POLYGALACIN D2],3.8 µM,5.8 µM,3.4 µM,2.6 µM,,,,

# More lines, main results first:
IC50 (HCT-15 [3]),SMILES,IC50 [1],IC50 [2],IC50 [4],Activity (HCT-15 [5]),Activity (MES-SA/Dx5),Activity (HCT-15 [3]),Activity (MES-SA)
3.6 µM,CC(=O)O[C@H]1[C@@H](O)[C@H](O[C@H]2[C@H](OC(=O)[C@]34CCC(C)(C)C[C@H]3C3=CC[C@@H]5[C@@]6(C)C[C@H](O)[C@H](O[C@@H]7O[C@H](CO)[C@@H](O)[C@H](O[C@@H]8O[C@H](CO)[C@@H](O)[C@H](O)[C@H]8O)[C@H]7O)[C@@](C)(CO)[C@@H]6CC[C@@]5(C)[C@]3(C)C[C@H]4O)OC[C@H](O)[C@@H]2O)O[C@@H](C)[C@@H]1O[C@@H]1OC[C@@H](O)[C@H](O[C@@H]2OC[C@](O)(CO)[C@H]2O)[C@H]1O [2'OACETYLPOLYGALACIN D2],5.9 µM,3.4 µM,3.4 µM,,,,
3.4 µM,CC(=O)O[C@H]1[C@@H](O)[C@H](O[C@H]2[C@H](OC(=O)[C@]34CCC(C)(C)C[C@H]3C3=CC[C@@H]5[C@@]6(C)C[C@H](O)[C@H](O[C@@H]7O[C@H](CO)[C@@H](O)[C@H](O)[C@H]7O)C(CO)(CO)[C@@H]6CC[C@@]5(C)[C@]3(C)C[C@H]4O)OC[C@H](O)[C@@H]2O)O[C@@H](C)[C@@H]1O[C@@H]1OC[C@@H](O)[C@H](O[C@@H]2OC[C@](O)(CO)[C@H]2O)[C@H]1O,4.2 µM,2.2 µM,2.3 µM,,,,
> 10 µM,CC(=O)O[C@H]1[C@H](O[C@H]2[C@H](OC(=O)[C@]34CCC(C)(C)C[C@H]3C3=CC[C@@H]5[C@@]6(C)C[C@H](O)[C@H](O[C@@H]7O[C@H](CO)[C@@H](O)[C@H](O)[C@H]7O)[C@@](C)(CO)[C@@H]6CC[C@@]5(C)[C@]3(C)C[C@H]4O)OC[C@H](O)[C@@H]2O)O[C@@H](C)[C@H](O[C@@H]2OC[C@@H](O)[C@H](O[C@@H]3OC[C@](O)(CO)[C@H]3O)[C@H]2O)[C@H]1O,> 10 µM,6.2 µM,6.3 µM,,,,
1.6 µM,COc1cc([C@@H]2c3cc4c(cc3[C@@H](O[C@@H]3O[C@@H]5CO[C@@H](C)O[C@H]5[C@H](O)[C@H]3O)[C@H]3COC(=O)[C@H]23)OCO4)cc(OC)c1O [ETOPOSIDE],> 10 µM,> 10 µM,0.3 µM,,,,
6.7 µM,CC(=O)O[C@H]1[C@@H](O)[C@H](O[C@H]2[C@H](OC(=O)[C@]34CCC(C)(C)C[C@H]3C3=CC[C@@H]5[C@@]6(C)C[C@H](O)[C@H](O[C@@H]7O[C@H](CO)[C@@H](O)[C@H](O)[C@H]7O)[C@@](C)(CO)[C@@H]6CC[C@@]5(C)[C@]3(C)C[C@H]4O)OC[C@H](O)[C@@H]2O)O[C@@H](C)[C@@H]1O[C@@H]1OC[C@@H](O)[C@H](O[C@@H]2OC[C@](O)(CO)[C@H]2O)[C@H]1O,> 10 µM,4.2 µM,3.6 µM,,,,
